{"source": "ChEMBL document CHEMBL3244172", "about": "“Easily hydrolyzable, water-soluble derivatives of (+/-)-alpha-5-[1-(indol-3-yl)ethyl]-2-methylamino-delta2-thiazoline-4-one, a novel antiviral compound” (J Med Chem, 1979)", "key": {"Influenza A virus [1]": {"test_system": "Influenza A virus", "test": "Antiviral activity against Influenza A virus Port Chalmers/1/73 (H3N2) infected in MDCK cells at 1 mg/ml by agar diffusion method", "assay_type": "functional", "settings": "read-out: DIZ", "in_short": "(§1)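 Agar diffusion: compounds were diluted to 1 mg/mL in Eagle's MEM from stocks of 10 mg/mL in water or 100 mg/mL in DMSO. 0.02 mL went into 6 mm wells cut in the agar overlay above infected monolayers (influenza in MDCK, Coxsackie B1 in HeLa). Read-out was the diameter (mm) of the plaque-free inhibition zone around each well.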"}, "Influenza A virus [2]": {"test_system": "Influenza A virus", "test": "Antiviral activity against Influenza A virus Port Chalmers/1/73 (H3N2) infected in MDCK cells assessed as plaque reduction after 3 days by agar diffusion method", "assay_type": "functional", "in_short": "(§2)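 Plaque reduction: varying compound concentrations were put in the agar overlay above infected monolayers. Coxsackie B1/HeLa was incubated 42 h at 37 °C; influenza/MDCK 3 days at 33 °C. PDD50 is the lowest concentration giving ≥50% fewer plaques than untreated controls.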"}, "Coxsackievirus B1 [3]": {"test_system": "Coxsackievirus B1", "test": "Antiviral activity against Coxsackievirus B1 infected in human HeLa cells at 1 mg/ml by agar diffusion method", "assay_type": "functional", "settings": "Enterovirus B; read-out: DIZ", "in_short": "as §1"}, "Coxsackievirus B1 [4]": {"test_system": "Coxsackievirus B1", "test": "Antiviral activity against Coxsackievirus B1 infected in human HeLa cells assessed as plaque reduction after 42 hrs by agar diffusion method", "assay_type": "functional", "in_short": "as §2"}, "[5]": {"test": "Cytotoxicity against MDCK cells infected with Influenza A virus Port Chalmers/1/73 (H3N2) after 3 days by carbol fuchsin staining-based assay", "assay_type": "cell-based, Canis lupus familiaris", "settings": "dog", "in_short": "(§3)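 MDCK monolayers infected with influenza had compound in the agar overlay and were incubated 3 days at 33 °C. Monolayers were stained with carbol fuchsin or neutral red. MCC is the lowest concentration causing morphological cell abnormalities.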"}, "[6]": {"test": "Cytotoxicity against human HeLa cells infected with Coxsackievirus B1 after 42 hrs by carbol fuchsin staining-based assay", "assay_type": "cell-based", "in_short": "(§4)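 HeLa monolayers infected with Coxsackie B1 under an agar overlay holding varying compound concentrations, incubated 37 °C, 42 h. Monolayers stained with carbol fuchsin or neutral red. MCC is the lowest concentration causing morphological abnormalities.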"}, "Influenza A virus [7]": {"test_system": "Influenza A virus", "test": "Antiviral activity against Influenza A virus Port Chalmers/1/73 (H3N2) infected in MDCK cells assessed as plaque reduction up to 100 ug/ml after 3 days by agar diffusion method", "assay_type": "functional, organism-based", "in_short": "as §2"}, "Coxsackievirus B1 [8]": {"test_system": "Coxsackievirus B1", "test": "Antiviral activity against Coxsackievirus B1 infected in human HeLa cells assessed as plaque reduction up to 100 ug/ml after 42 hrs by agar diffusion method", "assay_type": "functional, organism-based", "in_short": "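Compound mixed at varying concentrations into the agar overlay above Coxsackie B1-infected HeLa monolayers. Incubated 37 °C for 42 h. PDD50 is the lowest concentration giving ≥50% fewer plaques than untreated controls.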"}, "MDCK": {"test_system": "MDCK", "test": "Cytotoxicity against MDCK cells infected with Influenza A virus Port Chalmers/1/73 (H3N2) up to 100 ug/ml after 3 days by carbol fuchsin staining-based assay", "assay_type": "cell-based, Canis lupus familiaris", "settings": "dog, 72 h", "in_short": "as §3"}, "HeLa": {"test_system": "HeLa", "test": "Cytotoxicity against human HeLa cells infected with Coxsackievirus B1 up to 100 ug/ml after 42 hrs by carbol fuchsin staining-based assay", "assay_type": "cell-based", "in_short": "as §4"}, "[9]": {"test": "Solubility in water", "assay_type": "physicochemical", "settings": "buffer"}, "[10]": {"test": "Stability in unbuffered aqueous solutions at pH >6 assessed as compound hydrolysis", "assay_type": "physicochemical", "settings": "unbuffered aqueous solution"}, "[11]": {"test": "Stability in unbuffered aqueous solutions at pH >6 assessed as compound decarboxylation", "assay_type": "physicochemical"}, "[12]": {"test": "Stability in aqueous solutions at neutral pH", "assay_type": "physicochemical", "settings": "buffer"}}, "note": "Activity calls are given as the source filed them. The rule behind the calls is not given here."}
{"smiles": "CNC1=NC(=O)C(C(C)c2cn(C(=O)OCC(C)(C)N(C)C)c3ccccc23)S1", "note": "(racemic)", "values": [{"measurement": "zone of inhibition at 1000 µg/mL", "setting": "Influenza A virus [1]", "result": 30, "unit": "mm"}, {"measurement": "PDD50", "setting": "Influenza A virus [2]", "result": 0.3, "unit": "µg/mL"}, {"measurement": "zone of inhibition at 1000 µg/mL", "setting": "Coxsackievirus B1 [3]", "result": 35, "unit": "mm"}, {"measurement": "PDD50", "setting": "Coxsackievirus B1 [4]", "result": 20, "unit": "µg/mL"}, {"measurement": "MCC at 72 h", "setting": "[5]", "result": 3, "unit": "µg/mL"}, {"measurement": "MCC at 42 h", "setting": "[6]", "result": 100, "unit": "µg/mL"}]}
{"smiles": "CNC1=NC(=O)C(C(C)c2c[nH]c3ccccc23)S1", "note": "(racemic)", "values": [{"measurement": "zone of inhibition at 1000 µg/mL", "setting": "Influenza A virus [1]", "result": 30, "unit": "mm"}, {"measurement": "PDD50", "setting": "Influenza A virus [2]", "result": 0.5, "unit": "µg/mL"}, {"measurement": "zone of inhibition at 1000 µg/mL", "setting": "Coxsackievirus B1 [3]", "result": 29, "unit": "mm"}, {"measurement": "PDD50", "setting": "Coxsackievirus B1 [4]", "result": 5, "unit": "µg/mL"}, {"measurement": "MCC at 72 h", "setting": "[5]", "result": 3, "unit": "µg/mL"}, {"measurement": "MCC at 42 h", "setting": "[6]", "result": 30, "unit": "µg/mL"}]}
{"smiles": "CNC1=NC(=O)C(C(C)c2cn(C(=O)CCC(=O)OC)c3ccccc23)S1", "note": "(racemic)", "values": [{"measurement": "Activity", "setting": "Influenza A virus [7]", "result": "inactive"}, {"measurement": "Activity", "setting": "Coxsackievirus B1 [8]", "result": "inactive"}, {"measurement": "Activity", "setting": "MDCK", "result": "Non-toxic"}, {"measurement": "Activity", "setting": "HeLa", "result": "Non-toxic"}]}
{"smiles": "CNC1=NC(=O)C(C(C)c2cn(C(=O)OCC(C)(C)N3CCOCC3)c3ccccc23)S1.Cl", "note": "(racemic)", "values": [{"measurement": "solubility", "setting": "[9]", "result": "soluble"}, {"measurement": "Stability", "setting": "[10]", "result": "Unstable"}, {"measurement": "Stability", "setting": "[11]", "result": "Unstable"}]}
{"smiles": "CNC1=NC(=O)C(C(C)c2cn(C(=O)CCC(=O)[O-])c3ccccc23)S1.[Na+]", "note": "(racemic)", "values": [{"measurement": "solubility", "setting": "[9]", "result": "soluble"}, {"measurement": "Stability", "setting": "[12]", "result": "Stable"}]}
{"smiles": "CNC1=NC(=O)C(C(C)c2cn(C(=O)CCCC(=O)[O-])c3ccccc23)S1.[Na+]", "note": "(racemic)", "values": [{"measurement": "solubility", "setting": "[9]", "result": "soluble"}, {"measurement": "Stability", "setting": "[12]", "result": "Stable"}]}
{"smiles": "CNC1=NC(=O)C(C(C)c2cn(C(=O)OC(C)(C)CN(C)C)c3ccccc23)S1", "note": "(racemic)", "values": [{"measurement": "zone of inhibition at 1000 µg/mL", "setting": "Influenza A virus [1]", "result": 25, "unit": "mm"}, {"measurement": "PDD50", "setting": "Influenza A virus [2]", "result": 0.3, "unit": "µg/mL"}, {"measurement": "zone of inhibition at 1000 µg/mL", "setting": "Coxsackievirus B1 [3]", "result": 21, "unit": "mm"}, {"measurement": "PDD50", "setting": "Coxsackievirus B1 [4]", "result": 5, "unit": "µg/mL"}, {"measurement": "MCC at 72 h", "setting": "[5]", "result": 3, "unit": "µg/mL"}, {"measurement": "MCC at 42 h", "setting": "[6]", "result": 30, "unit": "µg/mL"}]}
{"smiles": "CNC1=NC(=O)C(C(C)c2cn(C(C)=O)c3ccccc23)S1", "note": "(racemic)", "values": [{"measurement": "Activity", "setting": "Influenza A virus [7]", "result": "inactive"}, {"measurement": "Activity", "setting": "Coxsackievirus B1 [8]", "result": "inactive"}, {"measurement": "Activity", "setting": "MDCK", "result": "Non-toxic"}, {"measurement": "Activity", "setting": "HeLa", "result": "Non-toxic"}]}
{"smiles": "CNC1=NC(=O)C(C(C)c2cn(C(=O)c3ccccc3C(=O)O)c3ccccc23)S1", "note": "(racemic)", "values": [{"measurement": "Activity", "setting": "MDCK", "result": "Non-toxic"}, {"measurement": "Activity", "setting": "HeLa", "result": "Non-toxic"}]}
{"smiles": "CNC1=NC(=O)C(C(C)c2cn(C(=O)OCC(C)(C)[N+](C)(C)C)c3ccccc23)S1.[I-]", "note": "(racemic)", "values": [{"measurement": "Activity", "setting": "Influenza A virus [7]", "result": "inactive"}, {"measurement": "Activity", "setting": "Coxsackievirus B1 [8]", "result": "inactive"}, {"measurement": "Activity", "setting": "MDCK", "result": "Non-toxic"}, {"measurement": "Activity", "setting": "HeLa", "result": "Non-toxic"}]}
{"smiles": "CNC1=NC(=O)C(C(C)c2cn(C(=O)OC(C)(C)CN(C)C)c3ccccc23)S1.Cl", "note": "(racemic)", "values": [{"measurement": "solubility", "setting": "[9]", "result": "soluble"}, {"measurement": "Stability", "setting": "[10]", "result": "Unstable"}, {"measurement": "Stability", "setting": "[11]", "result": "Unstable"}]}
